Measured values from ChEMBL document CHEMBL1153616, “Synthesis and antiviral activity of new pyrazole and thiazole derivatives” (Eur J Med Chem, 2009).
≈ marks a conversion by molar mass, not a printed value.

Assays:
[1] = tested on: Sindbis virus; test: Antiviral activity against Sindbis virus infected in african green monkey Vero cells assessed as inhibition of virus-induced cytopathicity after 3 days postinfection; format: functional, organism-based; details: 72 h
Outline: (§1)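 Confluent cell monolayers infected with 100 CCID50 virus; after 2 h adsorption at 37 °C, virus removed and serial compound dilutions added (DMSO stocks 10 mg/ml). Incubated 37 °C for 3 days until complete CPE in untreated virus control. EC50 = concentration protecting 50% of infected cells from viral cytopathogenicity; ">" marks highest concentration tested.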

[2] = tested on: Respiratory syncytial virus; test: Antiviral activity against RSV infected in human HeLa cells assessed as inhibition of virus-induced cytopathicity after 3 days; format: functional, organism-based; details: 72 h; outline: as §1
[3] = tested on: Coxsackievirus B4; test: Antiviral activity against Coxsackievirus B4 infected in african green monkey Vero cells assessed as inhibition of virus-induced cytopathicity after 3 days; format: functional, organism-based; details: Enterovirus B, 72 h; outline: as §1
[4] = tested on: Mammalian orthoreovirus 1; test: Antiviral activity against Reovirus 1 infected in african green monkey Vero cells assessed as inhibition of virus-induced cytopathicity after 3 days; format: functional, organism-based; details: Mammalian orthoreovirus 1, Vero, 72 h; outline: as §1
[5] = Cytotoxicity against african green monkey Vero cells assessed as minimum cytotoxic concentration required to cause microscopically detectable alteration in normal cell morphology; format: cell-based; details: chlorocebus sabaeus
Outline: (§2)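 Run in parallel with antiviral assays on uninfected cell cultures; test compounds from 10 mg/ml DMSO stocks in serial dilution. Value is minimum cytotoxic concentration (MCC) producing microscopically detectable alteration of normal cell morphology.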

[6] = tested on: Coxsackievirus B4; test: Antiviral activity against Coxsackievirus B4 infected in human HeLa cells assessed as inhibition of virus-induced cytopathicity after 3 days; format: functional, organism-based; details: Enterovirus B, 72 h
Outline: (§3)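 Confluent cell monolayers infected with 100 CCID50 virus; after 2 h adsorption at 37 °C, virus removed and serial compound dilutions added (DMSO stocks 10 mg/ml). Incubated 37 °C for 3 days until complete CPE in untreated virus control.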

[7] = Cytotoxicity against human HeLa cells assessed as minimum cytotoxic concentration required to cause microscopically detectable alteration in normal cell morphology; format: cell-based; outline: as §2
[8] = tested on: Vaccinia virus; test: Antiviral activity against Vaccinia virus infected in human HEL cells assessed as inhibition of virus-induced cytopathicity after 3 days; format: functional, organism-based; details: Orthopoxvirus vaccinia, 72 h
[9] = tested on: Human alphaherpesvirus 1; test: Antiviral activity against HSV1 KOS infected in human HEL cells assessed as inhibition of virus-induced cytopathicity after 3 days; format: functional, organism-based; details: Human alphaherpesvirus 1, KOS, 72 h
[10] = tested on: Vesicular stomatitis virus; test: Antiviral activity against Vesicular stomatitis virus infected in human HeLa cells assessed as inhibition of virus-induced cytopathicity after 3 days; format: functional, organism-based; details: 72 h
[11] = tested on: Human alphaherpesvirus 2; test: Antiviral activity against HSV2 G infected in human HEL cells assessed as inhibition of virus-induced cytopathicity after 3 days; format: functional, organism-based; details: Human alphaherpesvirus 2, strain G, 72 h; outline: as §1
[12] = tested on: Human respirovirus 3; test: Antiviral activity against Parainfluenza virus type 3 infected in african green monkey Vero cells assessed as inhibition of virus-induced cytopathicity after 3 days; format: functional, organism-based; details: Human respirovirus 3, Vero, 72 h; outline: as §1
[13] = tested on: Vesicular stomatitis virus; test: Antiviral activity against Vesicular stomatitis virus infected in human HEL cells assessed as inhibition of virus-induced cytopathicity after 3 days; format: functional, organism-based; details: 72 h
[14] = Cytotoxicity against HEL cells assessed as minimum cytotoxic concentration required to cause microscopically detectable alteration in normal cell morphology; format: cell-based; details: human; outline: as §2
[15] = tested on: Punta Toro virus; test: Antiviral activity against Punta Toro virus infected in african green monkey Vero cells assessed as inhibition of virus-induced cytopathicity after 3 days; format: functional, organism-based; details: 72 h; outline: as §3
[16] = tested on: Human alphaherpesvirus 1; test: Antiviral activity against thymidine kinase-deficient ACV-resistant HSV1 KOS infected in human HEL cells assessed as inhibition of virus-induced cytopathicity after 3 days; format: functional, organism-based; details: Human alphaherpesvirus 1, KOS, 72 h

SMILES	EC50 [1] [µg/mL]	EC50 [2] [µg/mL]	EC50 [3] [µg/mL]	EC50 [4] [µg/mL]	MCC [5] [µg/mL]	EC50 [6] [µg/mL]	MCC [7] [µg/mL]	EC50 [8] [µg/mL]	EC50 [9] [µg/mL]	EC50 [10] [µg/mL]	EC50 [11] [µg/mL]	EC50 [12] [µg/mL]	EC50 [13] [µg/mL]	MCC [14] [µg/mL]	EC50 [15] [µg/mL]	EC50 [16] [µg/mL]
CC(=O)N1N=C(c2ccccc2)CC1c1ccc(OCc2ccccc2)cc1 (centres undefined)	> 20	> 100	> 20	> 20	100	> 100	> 100	> 20	> 20	> 100	> 20	> 20	> 20	100	> 20	> 20
Cc1ccc(-c2csc(N3N=C(c4ccc(Cl)cc4)CC3c3ccc(OCc4ccccc4)cc3)n2)cc1 (centres undefined)	> 20	> 100	> 20	> 20	100	> 100	> 100	> 20	> 20	> 100	> 20	> 20	> 20	100	> 20	> 20
Clc1ccc(-c2csc(N3N=C(c4ccc(Br)cc4)CC3c3ccc(OCc4ccccc4)cc3)n2)cc1 (centres undefined)	> 100	> 100	> 100	> 100	> 100	> 100	> 100	> 100	> 100	> 100	> 100	> 100	> 100	> 100	> 100	> 100
CC(=O)N1N=C(c2ccc(Br)cc2)CC1c1ccc(OCc2ccccc2)cc1 (centres undefined)	> 20	> 20	> 20	> 20	100	> 20	100	> 20	> 20	> 20	> 20	> 20	> 20	100	> 20	> 20
Nc1nc2c(ncn2COC(CO)CO)c(=O)[nH]1 [GANCICLOVIR]								> 100	0.08 (≈ 0.313 µM)		0.08 (≈ 0.313 µM)		> 100	> 100		6 (≈ 23.5 µM)
Cc1ccc(C2=NN(c3nc(-c4ccc(C)cc4)cs3)C(c3ccc(OCc4ccccc4)cc3)C2)cc1 (centres undefined)	> 100	> 100	> 100	> 100	> 100	> 100	> 100	> 20	> 20	> 100	> 20	> 100	> 20	100	> 100	> 20
NC(=S)N1N=C(c2ccc(Cl)cc2)CC1c1ccc(OCc2ccccc2)cc1 (centres undefined)	> 100	> 100	> 100	> 100	> 100	> 100	> 100	> 100	> 100	> 100	> 100	> 100	> 100	> 100	> 100	> 100
Cc1ccc(C2=NN(c3nc(-c4ccc(Cl)cc4)cs3)C(c3ccc(OCc4ccccc4)cc3)C2)cc1 (centres undefined)	> 20	> 20	> 20	> 20	100	> 20	100	> 20	> 20	> 20	> 20	> 20	> 20	100	> 20	> 20
Cc1ccc(-c2csc(N3N=C(c4ccccc4)CC3c3ccc(OCc4ccccc4)cc3)n2)cc1 (centres undefined)	> 20	> 100	> 20	> 20	100	> 100	> 100	> 100	> 100	> 100	> 100	> 20	> 100	> 100	> 20	> 100
